From ChEMBL document CHEMBL1828498, “Identification and characterization of a novel integrin-linked kinase inhibitor” (J Med Chem, 2011) come the findings set out here.

Assay [1] addresses Ribosomal protein S6 kinase beta-1 (Homo sapiens) (UniProt P23443). Description: Inhibition of p70S6K in human PC3 cells assessed as decrease in phosphorylated S6 by Western blot analysis. The class given is cell-based. The settings on record: PC-3. Summed up: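 PC-3 cells (parental, or stable GFP-CA-ILK clones selected with G418 250 μg/mL and GFP sorting) exposed 24 h in 5% FBS medium; SDS lysis, immunoblot at 1:1000 primary, ECL; representative of three experiments.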

For assay [2], the system named is PC-3. Description: Reduction in HER2 concentration in human PC3 cells expressing constitutively active ILK after 24 hrs by Western blot analysis. The class given is functional, cell-based. Summed up:
(§1)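 PC-3 versus stable PC-3/CA-ILK, or SKBR3 versus transient SKBR3/CA-ILK (electroporation, used 48 h after), treated 24 h in 5% FBS medium; immunoblotting with ECL; representative of three experiments.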

The target in assay [3] is Inhibitor of nuclear factor kappa-B kinase subunit beta (Homo sapiens) (UniProt O14920). Description: Inhibition of IKK-beta at 5 uM assessed as remaining activity. Summed up: (§2)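 Panel of 20 recombinant kinases, profiled by a commercial vendor.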
Sequence of Inhibitor of nuclear factor kappa-B kinase subunit beta (Homo sapiens) (O14920 whole entry): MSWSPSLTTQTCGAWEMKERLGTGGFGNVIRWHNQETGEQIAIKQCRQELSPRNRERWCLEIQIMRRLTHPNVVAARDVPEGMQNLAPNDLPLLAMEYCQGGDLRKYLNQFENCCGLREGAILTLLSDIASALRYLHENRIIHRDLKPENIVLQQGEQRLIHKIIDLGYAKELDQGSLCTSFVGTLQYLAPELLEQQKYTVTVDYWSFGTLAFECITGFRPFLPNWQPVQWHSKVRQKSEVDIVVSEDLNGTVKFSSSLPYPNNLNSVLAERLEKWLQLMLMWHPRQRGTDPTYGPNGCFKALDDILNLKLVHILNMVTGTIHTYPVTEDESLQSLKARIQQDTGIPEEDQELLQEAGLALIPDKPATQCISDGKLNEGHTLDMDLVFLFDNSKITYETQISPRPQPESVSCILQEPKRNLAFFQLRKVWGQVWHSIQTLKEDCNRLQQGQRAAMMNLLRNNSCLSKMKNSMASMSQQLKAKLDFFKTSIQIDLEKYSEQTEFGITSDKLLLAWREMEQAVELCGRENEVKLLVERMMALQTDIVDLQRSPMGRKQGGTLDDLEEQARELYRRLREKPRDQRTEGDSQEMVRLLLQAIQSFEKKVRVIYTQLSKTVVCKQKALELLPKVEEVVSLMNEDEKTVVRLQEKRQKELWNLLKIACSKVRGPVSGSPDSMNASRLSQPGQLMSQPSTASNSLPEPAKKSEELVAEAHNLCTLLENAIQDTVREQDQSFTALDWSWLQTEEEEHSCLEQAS
Assay [4] addresses Hepatocyte growth factor receptor (Homo sapiens) (UniProt P08581). Description: Inhibition of Met at 5 uM assessed as remaining activity. Summed up:
as §2

In another assay the test system is MDA-MB-468. The assay is described as follows: Antiproliferative activity against human MDA-MB-468 cells assessed as suppression of cell viability by MTT assay. The assay is classed as functional, cell-based. The procedure, abridged:
(§3)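 Cancer lines seeded 5000/well and nonmalignant PrEC/MEC 8000/well in 10% FBS, 24 h before treatment. Compound exposure 24 h in 5% FBS medium, 0.1% final DMSO. MTT (0.25 mg/mL) for 1 h at 37°C, dye solubilized in DMSO, absorbance read at 570 nm. Mean ± SD, n = 6.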

Assay [5] has as its system SK-BR-3. Description: Reduction in EGFR concentration in human SKBR3 cells expressing constitutively active ILK after 24 hrs by Western blot analysis. The class given is functional, cell-based. The procedure, abridged: as §1
In assay [6] the test system is PC-3. Description: Induction of apoptosis in human PC3 cells assessed as late apoptotic cells at 2 uM by annexin V/PI staining (reference value: 9.8%). The class given is functional.
In assay [7] the test system is 3-phosphoinositide dependent protein kinase-2, PDK2. Description: Inhibition of PDK2 in human PC3 cells assessed as Akt Ser-473 dephosphorylation by Western blot analysis. The assay is classed as functional, cell-based. As to conditions: PC-3. Summed up: (§4)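 Cells exposed 24 h in 5% FBS medium, final DMSO 0.1%; lysed in 1% SDS/10 mM EDTA/50 mM Tris pH 8.1, equal protein on SDS-PAGE, nitrocellulose, primary antibody 1:1000 at 4°C for 2 h, HRP secondary 1:5000, ECL detection; blots representative of three independent experiments.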

The test system of assay [8] is PC-3. The assay is described as follows: Induction of apoptosis in human PC3 cells assessed as PARP cleavage by Western blot analysis. The assay is classed as functional, cell-based. Summed up:
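PC-3 cells treated 24 h in 5% FBS medium. Lysed in 1% SDS/10 mM EDTA/50 mM Tris pH 8.1, equal protein on SDS-PAGE, primary antibody 1:1000 at 4°C for 2 h, HRP secondary, ECL detection. Read-outs PARP cleavage and LC3-II conversion; blots representative of three experiments.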

Assay [9] addresses T1, Scaffold protein ILK (Homo sapiens) (UniProt Q13418).
T1 sequence (whole entry): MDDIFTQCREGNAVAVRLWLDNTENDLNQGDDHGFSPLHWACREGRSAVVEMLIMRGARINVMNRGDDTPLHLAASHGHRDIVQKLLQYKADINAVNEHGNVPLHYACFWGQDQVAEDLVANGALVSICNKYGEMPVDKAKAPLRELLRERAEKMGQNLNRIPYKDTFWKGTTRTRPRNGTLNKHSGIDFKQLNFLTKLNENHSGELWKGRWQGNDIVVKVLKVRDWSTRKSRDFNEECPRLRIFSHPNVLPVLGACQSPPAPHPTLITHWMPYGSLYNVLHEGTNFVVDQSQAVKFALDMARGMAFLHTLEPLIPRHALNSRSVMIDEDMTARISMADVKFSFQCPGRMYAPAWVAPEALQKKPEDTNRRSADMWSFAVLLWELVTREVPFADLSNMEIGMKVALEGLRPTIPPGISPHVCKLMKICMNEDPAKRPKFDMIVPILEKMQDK
The assay is described as follows: Inhibition of ILK in human PC3 cells assessed as decrease in MLC phosphorylation by Western blot analysis. The class given is cell-based. The settings on record: PC-3. The procedure, abridged: (§5)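 PC-3 and MDA-MB-231 cells exposed 24 h in 5% FBS medium across a concentration series. Phospho-GSK3β (Ser9) and phospho-MLC (Thr18/Ser19) detected by immunoblot: SDS lysis, primary 1:1000 at 4°C for 2 h, HRP secondary, ECL. Representative of three experiments.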

For another assay, the system named is Mus musculus. The assay is described as follows: Inhibition of phosphorylation of Ser-437-Akt in human PC3 cells xenografted nude mouse tumor lysate at 25 mg/kg, po administered for 35 days by Western blot analysis. The class given is functional, organism-based. Further details: dose 25 mg/kg. The settings on record: Neoplasm, PC-3. Summed up: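 Tumors harvested at terminal sacrifice after 35 days of daily oral dosing, snap-frozen and stored at -80°C; lysates immunoblotted, three representative tumors per group.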

Assay [10] concerns SK-BR-3. Description: Antiproliferative activity against human SKBR3 cells assessed as suppression of cell viability by MTT assay. The class given is functional, cell-based. Summed up: as §3
The subject of assay [11] is PC-3. Description: Antiproliferative activity against human PC3 cells assessed as suppression of cell viability by MTT assay. The class given is functional, cell-based. Summed up: as §3
The test system of assay [12] is SK-BR-3. Description: Reduction in EGFR concentration in human SKBR3 cells after 24 hrs by Western blot analysis. The class given is functional, cell-based. Summed up: as §1
Assay [13] addresses Serine/threonine-protein kinase mTOR (Homo sapiens) (UniProt P42345). The assay is described as follows: Inhibition of mTOR at 5 uM assessed as remaining activity.
Assay [14] has as its target T1, Scaffold protein ILK (Homo sapiens). Description: Inhibition of ILK in human MDA-MB-231 cells assessed as decrease in MLC phosphorylation by Western blot analysis. The assay is classed as cell-based. The procedure, abridged:
as §5

Assay [15] has the same target. Description: Inhibition of ILK in human PC3 cells expressing constitutively active ILK assessed as decrease in phosphorylated p38 concentration by Western blot analysis. The class given is cell-based. As to conditions: PC-3. The procedure, abridged:
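Stable PC-3 clones expressing GFP-CA-ILK (G418 250 μg/mL selection, GFP sorting) treated 24 h in 5% FBS medium. Phospho-ERK1/2 and phospho-p38 detected by immunoblot with ECL. Representative of three experiments.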

In assay [16] the target is Protein kinase C alpha type (Homo sapiens) (UniProt P17252). The assay is described as follows: Inhibition of PKCalpha at 5 uM assessed as remaining activity.
Assay [17] has as its target Rapamycin-insensitive companion of mTOR (Homo sapiens) (UniProt Q6R327). Description: Inhibition of mTORC2 in human MDA-MB-231 cells assessed as SGK1 phosphorylation by Western blot analysis. The assay is classed as cell-based. Summed up: as §4
The target is the same in assay [18]. The assay is described as follows: Inhibition of mTORC2 in human MDA-MB-231 cells assessed as PKCalpha phosphorylation by Western blot analysis. The class given is cell-based. Summed up:
as §4

Assay [19] concerns SK-BR-3. Description: Reduction in EGFR mRNA expression in human SKBR3 cells expressing constitutively active ILK after 24 hrs by RT-PCR analysis. The assay is classed as functional, cell-based. The procedure, abridged:
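PC-3, PC-3/CA-ILK, SKBR3 and SKBR3/CA-ILK cells treated 24 h in 5% FBS medium; total RNA from 1 × 10^6 cells by Trizol, 1 μg reverse-transcribed, then PCR with gene-specific primers and β-actin reference.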

Active and inactive are the calls of the source. The calls are words filed in the database; no cut-off is given here.

Sequence of Rapamycin-insensitive companion of mTOR (Homo sapiens) (Q6R327 whole entry): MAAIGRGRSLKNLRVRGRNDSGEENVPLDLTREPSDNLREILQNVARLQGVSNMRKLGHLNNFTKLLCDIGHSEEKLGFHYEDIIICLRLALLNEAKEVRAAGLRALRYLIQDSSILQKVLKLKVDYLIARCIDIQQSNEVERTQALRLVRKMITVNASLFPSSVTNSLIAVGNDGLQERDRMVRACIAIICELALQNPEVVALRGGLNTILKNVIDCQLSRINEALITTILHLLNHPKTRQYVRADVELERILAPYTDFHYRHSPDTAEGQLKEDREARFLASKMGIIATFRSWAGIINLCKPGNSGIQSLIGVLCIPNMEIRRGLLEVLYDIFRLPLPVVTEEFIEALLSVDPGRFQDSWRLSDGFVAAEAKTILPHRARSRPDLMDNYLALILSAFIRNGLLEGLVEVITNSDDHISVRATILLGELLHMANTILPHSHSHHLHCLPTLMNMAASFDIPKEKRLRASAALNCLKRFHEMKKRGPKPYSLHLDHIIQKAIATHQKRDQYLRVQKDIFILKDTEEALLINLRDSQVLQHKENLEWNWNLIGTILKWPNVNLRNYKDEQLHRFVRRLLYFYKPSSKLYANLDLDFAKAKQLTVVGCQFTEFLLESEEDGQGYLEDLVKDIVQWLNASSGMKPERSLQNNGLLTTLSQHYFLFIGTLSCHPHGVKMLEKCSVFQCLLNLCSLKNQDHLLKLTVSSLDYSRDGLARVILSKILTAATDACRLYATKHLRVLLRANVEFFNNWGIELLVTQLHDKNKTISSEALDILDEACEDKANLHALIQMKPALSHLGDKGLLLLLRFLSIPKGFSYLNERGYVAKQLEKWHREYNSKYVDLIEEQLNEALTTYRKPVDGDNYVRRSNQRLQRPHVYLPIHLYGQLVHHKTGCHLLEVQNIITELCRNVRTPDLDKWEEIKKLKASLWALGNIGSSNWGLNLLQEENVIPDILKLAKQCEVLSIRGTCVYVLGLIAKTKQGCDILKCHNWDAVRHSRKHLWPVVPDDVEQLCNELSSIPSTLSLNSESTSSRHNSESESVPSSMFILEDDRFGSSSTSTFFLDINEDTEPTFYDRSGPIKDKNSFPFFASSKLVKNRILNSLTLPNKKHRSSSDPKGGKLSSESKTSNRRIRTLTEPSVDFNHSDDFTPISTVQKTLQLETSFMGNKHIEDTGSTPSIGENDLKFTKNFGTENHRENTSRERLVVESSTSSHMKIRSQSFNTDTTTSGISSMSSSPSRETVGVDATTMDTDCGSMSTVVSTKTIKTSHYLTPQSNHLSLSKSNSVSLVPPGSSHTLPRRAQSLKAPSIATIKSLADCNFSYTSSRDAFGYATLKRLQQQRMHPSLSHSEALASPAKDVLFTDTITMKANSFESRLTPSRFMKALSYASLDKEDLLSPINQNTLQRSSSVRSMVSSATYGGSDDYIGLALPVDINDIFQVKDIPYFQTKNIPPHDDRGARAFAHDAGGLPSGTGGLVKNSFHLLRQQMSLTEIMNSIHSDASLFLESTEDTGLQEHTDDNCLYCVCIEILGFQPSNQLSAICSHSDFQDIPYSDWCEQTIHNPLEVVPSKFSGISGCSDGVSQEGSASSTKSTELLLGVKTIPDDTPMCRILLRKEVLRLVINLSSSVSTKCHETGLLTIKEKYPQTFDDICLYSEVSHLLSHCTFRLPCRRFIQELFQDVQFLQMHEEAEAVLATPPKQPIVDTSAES
Sequence of Hepatocyte growth factor receptor (Homo sapiens) (P08581 whole entry): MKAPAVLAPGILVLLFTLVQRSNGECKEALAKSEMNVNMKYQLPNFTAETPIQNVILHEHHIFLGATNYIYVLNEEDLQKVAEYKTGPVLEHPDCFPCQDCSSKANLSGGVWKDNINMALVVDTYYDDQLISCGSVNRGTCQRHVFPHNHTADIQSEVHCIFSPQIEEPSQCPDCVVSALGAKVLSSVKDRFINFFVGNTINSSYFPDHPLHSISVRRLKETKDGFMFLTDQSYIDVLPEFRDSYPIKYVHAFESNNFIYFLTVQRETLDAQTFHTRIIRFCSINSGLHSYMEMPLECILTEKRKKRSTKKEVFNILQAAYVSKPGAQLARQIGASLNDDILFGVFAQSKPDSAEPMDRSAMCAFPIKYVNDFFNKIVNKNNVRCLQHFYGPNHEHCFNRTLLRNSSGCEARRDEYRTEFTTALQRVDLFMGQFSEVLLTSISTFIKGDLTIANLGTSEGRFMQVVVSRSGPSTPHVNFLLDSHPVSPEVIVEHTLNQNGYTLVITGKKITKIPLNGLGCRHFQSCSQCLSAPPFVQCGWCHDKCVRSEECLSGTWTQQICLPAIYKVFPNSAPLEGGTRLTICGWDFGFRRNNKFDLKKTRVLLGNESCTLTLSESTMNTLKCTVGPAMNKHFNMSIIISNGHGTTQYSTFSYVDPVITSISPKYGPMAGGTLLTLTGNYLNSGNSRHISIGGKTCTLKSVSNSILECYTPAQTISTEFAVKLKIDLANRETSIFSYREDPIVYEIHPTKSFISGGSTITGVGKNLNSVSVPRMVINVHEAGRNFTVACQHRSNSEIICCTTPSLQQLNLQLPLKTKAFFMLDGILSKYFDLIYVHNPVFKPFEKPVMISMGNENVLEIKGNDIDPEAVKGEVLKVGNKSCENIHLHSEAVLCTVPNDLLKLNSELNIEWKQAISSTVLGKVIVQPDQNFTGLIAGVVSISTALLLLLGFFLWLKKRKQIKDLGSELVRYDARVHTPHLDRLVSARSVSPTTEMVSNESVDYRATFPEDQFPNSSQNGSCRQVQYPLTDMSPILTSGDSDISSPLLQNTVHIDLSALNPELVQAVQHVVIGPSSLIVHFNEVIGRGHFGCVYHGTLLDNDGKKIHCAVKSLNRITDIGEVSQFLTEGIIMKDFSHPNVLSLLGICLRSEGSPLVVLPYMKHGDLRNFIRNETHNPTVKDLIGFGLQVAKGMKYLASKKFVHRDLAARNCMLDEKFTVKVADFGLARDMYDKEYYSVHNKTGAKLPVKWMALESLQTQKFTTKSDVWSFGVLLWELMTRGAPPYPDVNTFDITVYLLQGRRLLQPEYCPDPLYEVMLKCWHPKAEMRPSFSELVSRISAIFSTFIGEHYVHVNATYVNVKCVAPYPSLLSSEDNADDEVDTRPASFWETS
Sequence of Ribosomal protein S6 kinase beta-1 (Homo sapiens) (P23443 whole entry, looked up): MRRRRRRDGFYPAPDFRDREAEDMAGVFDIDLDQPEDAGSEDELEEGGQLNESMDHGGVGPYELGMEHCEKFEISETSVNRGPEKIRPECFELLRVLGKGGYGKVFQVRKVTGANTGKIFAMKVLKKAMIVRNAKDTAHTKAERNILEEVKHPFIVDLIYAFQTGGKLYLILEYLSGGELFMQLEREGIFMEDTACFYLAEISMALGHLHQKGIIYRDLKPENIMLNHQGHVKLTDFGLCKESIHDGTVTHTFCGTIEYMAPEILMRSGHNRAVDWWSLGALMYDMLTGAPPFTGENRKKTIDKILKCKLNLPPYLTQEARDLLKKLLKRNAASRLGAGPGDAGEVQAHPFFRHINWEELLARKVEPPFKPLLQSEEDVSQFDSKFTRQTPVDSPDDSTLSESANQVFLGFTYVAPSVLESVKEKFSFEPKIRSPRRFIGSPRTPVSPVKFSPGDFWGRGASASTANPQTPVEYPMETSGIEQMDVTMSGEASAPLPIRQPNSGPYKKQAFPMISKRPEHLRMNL

In the case of `CNC(=O)CCc1cc(-c2ccc(-c3ccc(C(F)(F)F)cc3)cc2)n(-c2ccc(N3CCNCC3)cc2)n1`, the inhibition entry in assay [1], in assay [9] and in assay [14] was “Active” each time. The outcome with PC-3 [2], with SK-BR-3 [5] and in the assay with SK-BR-3 [19] was inactive. For the same compound, the Activity in assay [3] is 102%; in [4], 110%; in the assay with PC-3 [6] it was 11.6%; with PC-3 [8], “Dose-dependent effect”; in the assay on Mus musculus, “Dose-dependent effect”; in the assay on SK-BR-3 [12] it was “Dose-dependent effect”. The figures for the Activity in assay [13] and in [16] were 122% and 97%, respectively. Besides, the values for the IC50 in the assay on MDA-MB-468, in the assay with SK-BR-3 [10] and in the assay with PC-3 [11] were 1500 nM, 1800 nM and 2000 nM, respectively. Further, the inhibition result in [7] was “Dose-dependent effect”. Further, the inhibition result in assay [15], in [17] and in assay [18] was “inactive” throughout.
